Source: ChEMBL document CHEMBL4385662, “Anti-tubercular activity of novel 4-anilinoquinolines and 4-anilinoquinazolines” (Bioorg Med Chem Lett, 2019)
Calls of active or inactive are those of the source. The calls are words filed in the database; no cut-off is given here.

Key:
[1] = tested on: Mycobacterium tuberculosis; assay: Anti-tubercular activity against Mycobacterium tuberculosis H37Rv expressing LuxABCDE assessed as luminescence signal at 2.5 uM by luminescence based assay relative to untreated control; type: functional
[2] = tested on: Mycobacterium tuberculosis; assay: Anti-tubercular activity against Mycobacterium tuberculosis H37Rv expressing LuxABCDE assessed as relative luminescence by measuring ratio of RLU (test compound)/RLU(no compound) at 20 uM by luminescence based assay; type: functional
[3] = tested on: Mycobacterium tuberculosis; assay: Anti-tubercular activity against Mycobacterium tuberculosis H37Rv expressing LuxABCDE assessed as luminescence signal at 1.3 uM by luminescence based assay relative to untreated control; type: functional
[4] = tested on: Mycobacterium tuberculosis; assay: Anti-tubercular activity against Mycobacterium tuberculosis H37Rv expressing LuxABCDE assessed as relative luminescence by measuring ratio of RLU (test compound)/RLU(no compound) at 10 uM by luminescence based assay; type: functional
[5] = tested on: Mycobacterium tuberculosis; assay: Anti-tubercular activity against Mycobacterium tuberculosis H37Rv expressing LuxABCDE assessed as relative luminescence by measuring ratio of RLU (test compound)/RLU(no compound) at 5 uM by luminescence based assay; type: functional
cells = type: ADME, cell-based; settings: Homo sapiens, WS1, 48 h
[6] = tested on: Mycobacterium tuberculosis; assay: Anti-tubercular activity against Mycobacterium tuberculosis H37Rv expressing LuxABCDE assessed as relative luminescence by measuring ratio of RLU (test compound)/RLU(no compound) at 2.5 uM by luminescence based assay; type: functional
[7] = tested on: Mycobacterium tuberculosis; assay: Anti-tubercular activity against Mycobacterium tuberculosis H37Rv expressing LuxABCDE assessed as relative luminescence by measuring ratio of RLU (test compound)/RLU(no compound) at 0.625 uM by luminescence based assay; type: functional, organism-based
[8] = tested on: Mycobacterium tuberculosis; assay: Anti-tubercular activity against Mycobacterium tuberculosis H37Rv expressing LuxABCDE assessed as relative luminescence by measuring ratio of RLU (test compound)/RLU(no compound) at 1.25 uM by luminescence based assay; type: functional
[9] = tested on: Mycobacterium tuberculosis; assay: Anti-tubercular activity against Mycobacterium tuberculosis H37Rv expressing LuxABCDE assessed as reduction in microbial growth at 20 uM by luminescence based assay relative to control; type: functional; settings: read-out: GI
Method in brief: (§1)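 Growth inhibition was assessed by two assays. […] Values are the mean of 3 biological replicates with standard deviation.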

[10] = tested on: Mycobacterium tuberculosis; assay: Anti-tubercular activity against Mycobacterium tuberculosis H37Rv expressing LuxABCDE assessed as reduction in microbial growth at 5 uM by luminescence based assay relative to control; type: functional; settings: read-out: GI; method in brief: as §1
[11] = tested on: Mycobacterium tuberculosis; assay: Anti-tubercular activity against Mycobacterium tuberculosis H37Rv expressing LuxABCDE assessed as reduction in microbial growth by luminescence based assay; type: functional; method in brief: as §1
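Wherever IC50 is given: cell viability loss read out with alamar blue dye, IC50 being the concentration cutting viability by half.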

SMILES	Activity [1]	Ratio [2]	Activity [3]	Ratio [4]	Ratio [5]	IC50 (cells)	Ratio [6]	Activity [7]	Ratio [8]	inhibition of growth at 20 µM [9]	inhibition of growth at 5 µM [10]	MIC90 [11]
COc1cc2nccc(Nc3cccc(Br)c3)c2cc1OC	>95%	0.6	>95%	0.9	1.03	9.6 µM						
COc1cc2ncc(C#N)c(Nc3cc(OC)c(OC)c(OC)c3)c2cc1OC	>95%	0.97	>95%	1.01	1.03	> 100 µM						
COc1cc2nccc(Nc3ccc(OCc4cccc(F)c4)c(Cl)c3)c2cc1OC	>95%	0.1	>95%	0.22	0.78	11 µM						
COc1cc2ncnc(Nc3ccc(OCc4ccccc4)cc3)c2cc1OC		0.6		0.77	0.83	> 100 µM	1.04	inactive	1.04			
COc1cc2nccc(Nc3ccc(NC(=O)c4ccc(C)cc4)c(O)c3)c2cc1OC		0.45		1.05	1.13	16 µM	1.09		1.14			
C#Cc1cccc(Nc2ccnc3cc(OC)c(OC)cc23)c1	>95%	0.67	>95%	0.89	1.02	> 100 µM						
C#Cc1cccc(Nc2c(C#N)cnc3cc(OC)c(OC)cc23)c1	>95%	0.98	>95%	1.03	1.08	> 100 µM						
Oc1ccc2c(Nc3ccc(OCc4ccc(F)cc4)cc3)ncnc2c1		0.83		0.89	0.9	> 100 µM	1.01	inactive	0.94			
COc1cc2nccc(Nc3cc(OC)c(OC)c(OC)c3)c2cc1OC	>95%	1.06	>95%	1.11	1.26	> 100 µM						
C#Cc1cccc(Nc2ncnc3cc(OC)c(OC)cc23)c1	>95%	0.69	>95%	0.83	0.93	> 100 µM						
COc1cc2ncnc(Nc3ccc(OCc4cccc(F)c4)c(Cl)c3)c2cc1OC	>95%	0.8	>95%	0.74	0.92	1.1 µM						
COc1ccc2nccc(Nc3ccc(NC(=O)c4ccc(C)cc4)c(O)c3)c2c1		0.95		1.28	1.14	10 µM	1.17		1.11			
Oc1cc2ncnc(Nc3ccc(OCc4ccc(F)cc4)cc3)c2cc1O		0.76		0.89	1	> 100 µM	1.14	inactive	1.04			
COc1cc2nccc(Nc3ccc(OCc4ccc(C)cc4)cc3)c2cc1OC		0.09		0.08	0.1	5.4 µM	0.17		0.43	98%	98%	0.63 to 1.25 µM
COc1cc2ncnc(Nc3cccc(Br)c3)c2cc1OC	>95%	0.65	>95%	0.71	0.98	3.9 µM						
COc1cc2ncc(C#N)c(Nc3cccc(Br)c3)c2cc1OC	>95%	0.37	>95%	0.56	0.88	11 µM						
Oc1ccc2ncnc(Nc3ccc(OCc4ccccc4)cc3)c2c1		0.8		0.9	0.96	26 µM	0.94	inactive	0.95			
COc1cc(Nc2ncnc3ccc(C(F)(F)F)cc23)cc(OC)c1OC	>95%	1.06	>95%	1.12	1.25	> 100 µM						
COc1ccc2ncnc(Nc3ccc(OCc4ccccc4)cc3)c2c1		0.62		0.83	0.89	> 100 µM	1.07	inactive	1.04			

SMILES	Activity [1]	Ratio [2]	Activity [3]	Ratio [4]	Ratio [5]	IC50 (cells)	Ratio [6]	Activity [7]	Ratio [8]	inhibition of growth at 20 µM [9]	inhibition of growth at 5 µM [10]	MIC90 [11]
Oc1ccc2c(Nc3ccc(OCc4ccccc4)cc3)ncnc2c1		0.89		0.88	0.89	> 100 µM	0.9	inactive	0.9			
COc1cc2nccc(Nc3ccc(NC(=O)c4ccc(C(C)(C)C)cc4)c(O)c3)c2cc1OC		0.25		0.72	1.06	2.6 µM	1.12		1.1			
COc1cc2ncnc(Nc3cc(OC)c(OC)c(OC)c3)c2cc1OC	>95%	0.94	>95%	1.01	1.03	> 100 µM						
C#Cc1cccc(Nc2ncnc3cc(OCCOC)c(OCCOC)cc23)c1								inactive				
COc1cc(Nc2ccnc3ccc(Br)cc23)cc(OC)c1OC	>95%	1.28	>95%	1.41	1.35	> 100 µM						
CS(=O)(=O)CCNCc1ccc(-c2ccc3ncnc(Nc4ccc(OCc5cccc(F)c5)c(Cl)c4)c3c2)o1 [LAPATINIB]		0.08		0.17	0.74	13 µM	0.9	inactive	0.99			
COc1ccc2c(Nc3ccc(OCc4ccccc4)cc3)ncnc2c1		0.64		0.87	0.99	> 100 µM	1.12	inactive	1.05			
C#Cc1cccc(Nc2ccnc3cc(OCCOC)c(OCCOC)cc23)c1	>95%	0.58	>95%	0.79	0.88	> 100 µM						
COc1cc(Nc2ccnc3ccc(C(F)(F)F)cc23)cc(OC)c1OC	>95%	1.21	>95%	1.14	1.23	> 100 µM						
COCCOc1cc2ncnc(Nc3cc(OC)c(OC)c(OC)c3)c2cc1OCCOC	>95%	0.87	>95%	0.96	1.02	> 100 µM						
COc1cc2ncnc(Nc3ccc(F)c(Cl)c3)c2cc1OCCCN1CCOCC1								inactive				
Oc1ccc2ncnc(Nc3ccc(OCc4cccc(F)c4)cc3)c2c1		0.25		0.39	0.49	12 µM	0.64	inactive	0.76			
Oc1ccc2nccc(Nc3ccc(OCc4ccccc4)cc3)c2c1		0.37		0.42	0.66	2.5 µM	0.86	inactive	0.95			
Oc1ccc2ncnc(Nc3ccc(OCc4ccccc4F)cc3)c2c1		0.28		0.46	0.63	28 µM	0.82	inactive	0.89			
Oc1ccc2ncnc(Nc3ccc(OCc4ccc(F)cc4)cc3)c2c1		0.32		0.44	0.64	> 100 µM	0.76	inactive	0.86			
Oc1cc2ncnc(Nc3ccc(OCc4ccccc4)cc3)c2cc1O		0.69		0.76	0.91	8.8 µM	0.93	inactive	0.95			
COc1ccc2c(Nc3ccc(NC(=O)c4ccc(C)cc4)c(O)c3)ccnc2c1		0.96		1.11	1.09	4.7 µM	1.11		1.13			
COc1cc2nccc(Nc3ccc(NC(C)=O)cc3)c2cc1OC		1.02		1.07	1.11	9.7 µM	1.1		1.21			
